Results on one compound are retold here after ChEMBL document CHEMBL3875168, “Synthesis and apoptosis inducing studies of triazole linked 3-benzylidene isatin derivatives” (Eur J Med Chem, 2016).

Test [1] in a line: Cell cycle arrest in human DU145 cells assessed as accumulation at sub G1 phase at 2.5 uM after 24 hrs by propidium iodide staining-based flow cytometry (reference value: 0.65%). The note with it: DU-145. In kind it is functional. Summed up: (§1)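 Compound given to DU145 at 2.5 and 5.0 μM for 24 h alongside untreated cells. Cells harvested, PBS-washed, fixed in ice-cold 70% ethanol, then stained 30 min at 37 °C in the dark with propidium iodide (50 μg/mL) plus RNase A (20 μg/mL) in 0.1% Triton X-100. About 10000 events per sample read by flow cytometry; a representative of three independent experiments is shown.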

The subject of test [2] is DU-145. The test is described as follows: Induction of apoptosis in human DU145 cells assessed as condensation of nucleus at 2.5 to 5 uM after 48 hrs by DAPI staining based fluorescence microscopic method. In kind it is functional, cell-based. The method in brief:
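DU145 treated for 48 h, PBS-washed, permeabilized with 0.1% Tween 20 for 10 min and stained with 1 μM DAPI. Nuclear morphology of control and treated cells viewed by fluorescence microscopy (excitation 359 nm, emission 461 nm) at 200x.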

Test [3] relates to DU-145. Description: Induction of morphological changes in human DU145 cells assessed as cell shrinkage at 1.25 to 5 uM after 48 hrs by acridine orange/ethidium bromide-dual staining based fluorescence microscopic method. In kind it is functional. Summed up: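 DU145 plated at 1×10^6 cells/mL, treated at several concentrations and kept 48 h at 37 °C in 5% CO2. Equal volumes of acridine orange and ethidium bromide (10 μg/mL) added, and cells imaged within 10 min by fluorescence microscopy (excitation 488 nm, emission 550 nm) at 200x.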

Test [4] can be described thus: Cytotoxicity against human PC3 cells assessed as cell growth inhibition after 48 hrs by MTT assay. In kind it is functional, cell-based. The note with it: PC-3, 48 h. The method in brief: (§2)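 Cell lines (NCCS) grown in DMEM or RPMI with 10% FBS and antibiotic-antimycotic at 37 °C, 5% CO2, 90% humidity. Cells seeded at 3-5×10^3 per well, treated 48 h with serial dilutions in medium beside vehicle control. Medium replaced with MTT (0.5 mg/mL) for 4 h, absorbance read at 570 nm. IC50 taken from concentration-response curves; sunitinib served as reference.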

Test [5] has as its system DU-145. Description: Induction of apoptosis in human DU145 cells assessed as early apoptotic cells at 1.25 uM after 24 hrs by Annexin V-FITC/propidium iodide staining based flow cytometry (reference value: 2.14%). In kind it is functional.
Test [6] is described as follows: Cell cycle arrest in human DU145 cells assessed as accumulation at G2/M phase at 5 uM after 24 hrs by propidium iodide staining-based flow cytometry (reference value: 29.66%). To be noted: DU-145. It counts as functional. The method in brief: as §1
In test [7] the test system is DU-145. The test is described as follows: Induction of apoptosis in human DU145 cells assessed as late apoptotic cells at 5 uM after 24 hrs by Annexin V-FITC/propidium iodide staining based flow cytometry (reference value: 5.4%). In kind it is functional.
Test [8] in a line: Cell cycle arrest in human DU145 cells assessed as accumulation at sub G1 phase at 5 uM after 24 hrs by propidium iodide staining-based flow cytometry (reference value: 0.65%). It counts as functional. To be noted: DU-145. Summed up:
as §1

For test [9], the system named is DU-145. The test is described as follows: Induction of apoptosis in human DU145 cells assessed as early apoptotic cells at 2.5 uM after 24 hrs by Annexin V-FITC/propidium iodide staining based flow cytometry (reference value: 2.14%). It counts as functional.
The subject of test [10] is DU-145. Description: Induction of apoptosis in human DU145 cells assessed as increase in intracellular reactive oxygen species after 6 hrs by DCFDA dye based spectrofluorometer. It counts as functional, cell-based.
The test system of test [11] is DU-145. The test is described as follows: Induction of apoptosis in human DU145 cells assessed as late apoptotic cells at 1.25 uM after 24 hrs by Annexin V-FITC/propidium iodide staining based flow cytometry (reference value: 5.4%). It counts as functional.
The nature of test [12]: Cell cycle arrest in human DU145 cells assessed as accumulation at G0/G1 phase at 2.5 uM after 24 hrs by propidium iodide staining-based flow cytometry (reference value: 62.81%). It counts as functional. To be noted: DU-145. Summed up:
as §1

Test [13] is described as follows: Cytotoxicity against human BT549 cells assessed as cell growth inhibition after 48 hrs by MTT assay. It counts as functional, cell-based. To be noted: BT-549, 48 h. Summed up: as §2

Active and inactive are the calls of the source. No cut-off for these calls is given here.

Consider `O=C1Nc2ccc(C(c3ccccc3)c3ccccc3)cc2/C1=C/c1cccc(OCc2cn(Cc3ccccc3)nn2)c1`, for which the Activity stood at 27.6% in [1]; 12.6% with DU-145 [5]; 48% in [6]; 25% in the test on DU-145 [7]; 18.3% in [8]; 18.05% with DU-145 [9]. The Activity entry with DU-145 [10] was “Dose-dependent effect”; in the test with DU-145 [11], 9.11%; in [12], 14.8%. Further, the outcome in the test with DU-145 [2] and in the test on DU-145 [3] was Active. Also, the IC50 in test [4] came out at 17.2 µM; in test [13] it was 15.8 µM.
